The list is not random: actives were taken first. Their share in the collection is about 1.8%.
NTR1 ag: agonists of human neurotensin receptor NTR1. AID 493036. actives 0.17% (n = 330,000). P30989. NTR1-U2OS beta-arrestin-GFP spot imaging, agonist mode. activation, % at 20 µM;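 active = activation at or above 40% of the spot to cytoplasm intensity ratio, with at least 20 cells analyzed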;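 note: 0% = DMSO without peptide and 100% = 100 nM NTR1 peptide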
Target sequence (P30989 whole entry, looked up): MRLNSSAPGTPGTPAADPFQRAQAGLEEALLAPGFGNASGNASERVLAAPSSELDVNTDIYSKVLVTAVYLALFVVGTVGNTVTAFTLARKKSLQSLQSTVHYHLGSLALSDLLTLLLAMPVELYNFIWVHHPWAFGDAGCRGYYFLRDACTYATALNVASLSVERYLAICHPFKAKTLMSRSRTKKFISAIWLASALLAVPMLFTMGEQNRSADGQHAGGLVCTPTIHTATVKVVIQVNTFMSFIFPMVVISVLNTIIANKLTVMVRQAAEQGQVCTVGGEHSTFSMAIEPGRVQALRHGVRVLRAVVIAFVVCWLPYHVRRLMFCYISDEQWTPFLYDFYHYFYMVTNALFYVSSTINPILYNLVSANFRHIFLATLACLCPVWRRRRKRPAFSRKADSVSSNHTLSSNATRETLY
MC4R ag barr: agonists of human melanocortin 4 receptor (MC4R) beta-arrestin; actives 0.98% (n = 360,000); P32245; U2OS MC4R beta-arrestin complementation, luminescence; percent of melanotan II response, DMSO zero; activation, % at 8.9 µM;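 active = activation above a per-plate cutoff, the mean activation of sample wells on that plate plus 3 SD, cut at about 8% in these data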
MC4R antagonist: human MC4R antagonism in cAMP assay; inhibition, % at 6.5 µM; actives 0.48% (n = 360,000); P32245; MC4R-expressing cells, MTII-stimulated cAMP, LANCE TR-FRET;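 active = inhibition above its plate's cutoff, the mean of tested wells on that plate plus 3 SD, cut at about 29% in these data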;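 note: 0% = Melanotan II alone and 100% = Melanotan II plus saturating MCL0020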
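material = U2OS cells stably expressing human melanocortin 4 receptor (MC4R) | also added = Melanotan II challenge | dosing = single nominal compound dose of 6.5 µM | detection = TR-FRET with Eu-cAMP and labeled anti-cAMP, 671 nm | replication = singlicate | timing = compound 30 min, challenge 1 h, detection 1 h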
AI-2 QS modul: modulates the Vibrio harveyi AI-2 quorum sensing system. activity change, % at 7.5 µM. Vibrio harveyi JMH597 AI-2 luminescence/OD600 ratio, 9 h; stronger effect = lower value; strain lacks LuxN and CqsS sensors; 0 = neutral-control median. actives 0.4% (n = 300,000); in the data active = activity change below about -75%, passing the limit was not always enough;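 note: luminescence divided by OD600 gain over 9 h not by final OD600 alone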
MC4R barr ag: human MC4R beta-arrestin agonism confirmation; shares compounds with MC4R ag barr; U2OS MC4R beta-arrestin recruitment, luminescence; scaled DMSO 0%, Melanotan II 100%; activation, % at 8.9 µM; actives 31% (n = 2,400); AID 602192;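 active = mean activation across replicates above the hit cutoff set in the earlier primary screen, cut at about 8% in these data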
MOR-DOR barr ag: activates mu-delta opioid heterodimer, MC4R agonist counter-screen | U2OS PathHunter beta-arrestin, beta-gal luminescence; percent of deltorphin B response, DMSO zero | actives 5.8% (n = 2,400) | activation, % at 9.2 µM | shares compounds with MC4R ag barr;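 active = mean activation across replicates exceeds the hit threshold derived in the earlier primary screen, cut at about 18% in these data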;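 note: 100% = deltorphin B at 0.9 µM final and 0% = DMSO alone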
* hit, by the source's call; · = not tested or not shown.

SMILES	NTR1 ag	MC4R ag barr	MC4R antagonist	AI-2 QS modul	MC4R barr ag	MOR-DOR barr ag
O=C(CSc1nnc(NC(=O)c2ccc(F)cc2)s1)NC1CCCC1	-1	2	-2	2	·	·
N#C/C(=C\c1cn(CCOc2ccccc2F)c2ccccc12)C(=O)NCc1cccs1	2	10*	10	-1	26*	8
C[C@@H](C(=O)Nc1ccc(OC(F)F)c(Cl)c1)N1C(=O)C2CC=CCC2C1=O (stereo not given in full)	3	-1	8	·	·	·
CCCc1c(C(=O)NNc2cc(C(F)(F)F)ccc2Cl)cnn1-c1ccccc1	6	27*	3	23	6	6
COc1ccc(-c2nnc(SCC(=O)Nc3cccc(Cl)c3)o2)cc1	-2	16*	-5	15	3	9
CCCNC(=O)C(Cc1cccc(Cl)c1)NC(=O)c1ccccc1 (stereo not given)	0	-2	9	·	·	·
O=C(Nc1ccc2c(c1)Cc1ccccc1-2)c1ccccc1F	0	11*	6	19	1	5
O=C(CSc1cn[nH]n1)Nc1ccc(Cl)cc1Cl	0	1	5	22	·	·
CCOc1ccccc1-c1nc(-c2ccc(NC(=O)Cc3ccccc3OC)cc2)no1	2	-1	4	5	·	·
COc1ccc(OCC(O)CN2CCN(c3ccc(Cl)cc3)CC2)cc1 (stereo not given)	-1	11*	4	14	3	7
O=C(CNC(=O)c1ccc(Cl)cc1Cl)OCC(=O)N1CCCC1	1	-1	22	·	·	·
CCCc1cc(=O)oc2cc(OC3CCCCC3=O)ccc12 (stereo not given)	0	-1	3	-9	·	·
CCCCCCCCCCCCCCCC[n+]1ccc(/C=N/O)cc1	21	20*	7	·	64*	16
COc1cccc(-c2nc(C(N)=O)c3[nH]c(=O)n(-c4cccc(Cl)c4)c3n2)c1OC	6	0	11	37	·	·
CCOc1ccc2nc3cc(NCc4ccc(OC)cc4)ccc3c(N)c2c1	1	13*	19	52	15*	15
COc1ccc(CCNC(=O)CN2C(=O)NC(Cc3c[nH]c4ccccc34)C2=O)cc1 (stereo not given)	1	2	26	11	·	·
Cc1cc(N/N=C\c2ccccc2)nc(-c2ccccc2O)n1	24	20*	-2	18	2	6
NS(=O)(=O)c1cccc(NC(=O)CSc2nnc(-c3ccncc3)n2C2CC2)c1	-2	0	5	·	·	·
Cc1ccnc(NC(=O)c2cccc(S(=O)(=O)N3CCCc4ccccc43)c2)c1	0	1	10	16	·	·
O=C(CN1CCCCC1)Nc1ccc(S(=O)(=O)N2CCCCCC2)cc1	1	-2	0	-6	·	·
Cc1ccc(OCCn2c(C)c(/C=N/n3cnnc3)c3ccccc32)cc1	3	16*	-1	-1	4	6
O=CNc1cc(-c2cccc(F)c2)cn2c(-c3ccc(F)cc3)cnc12	·	12*	17	·	16*	4
CCOc1ccc(NC(=O)c2cc(C3CC3)nc3c2cnn3C(C)C)cc1OC	1	1	4	·	·	·
COc1ccc(NC(=O)CCNS(=O)(=O)c2cc(Br)cnc2N)c(OC)c1	-1	0	2	15	·	·
Cc1sc(NC(=O)CSc2nnc(COc3ccc(Cl)cc3)n2C)c(C#N)c1C	0	11*	4	52	4	7
SMILES	NTR1 ag	MC4R ag barr	MC4R antagonist	AI-2 QS modul	MC4R barr ag	MOR-DOR barr ag
CNC(=O)c1c(NC(=O)CCS(=O)(=O)c2ccc(C)cc2)sc(C)c1C	0	-2	2	9	·	·
CCc1ccc(C(=O)NC(=S)Nc2ccc3c(c2)OCCO3)cc1	9	-1	1	46	·	·
c1cc2ccc3ccc(-n4cnnn4)c4ccc(c1)c2c34	6	31*	-12	-5	6	6
O=C(OCc1ccccc1)/C(=C/c1cccc2ccccc12)NC(=O)c1ccccc1	4	14*	1	10	3	3
COc1ccc(C)cc1NC(=O)COC(=O)c1ccc2c(c1)OCO2	4	13*	3	·	-4	3
Fc1cccc(Cl)c1/C=N/Nc1c(Cl)cncc1Cl	4	10*	-6	12	4	7
CCc1ccc2oc(C(=O)Nc3nonc3C)c(C)c2c1	0	2	-3	12	·	·
CS(=O)(=O)Nc1cccc(-c2cc(NC=O)c3ncc(-c4ccc(F)cc4)n3c2)c1	·	-2	-22	·	·	·
Cc1ccc(SCC(=O)Nc2ccc(-c3nnc(-c4ccco4)o3)cc2)cc1	1	18*	10	9	9.1*	7
CC1Nc2ncnc(N3CCN(c4ccccc4)CC3)c2N(Cc2ccc(Br)cc2)C1=O (stereo not given)	14	-5	14	17	·	·
CC[C@@H](C)[C@H](NC(=O)OC(C)(C)C)c1nnc(S(=O)(=O)Cc2cc(C)ccc2C)o1	-1	-3	22	12	·	·
Cc1cc2oc(C(=O)Nc3nonc3C)c(C)c2cc1C	1	14*	18	12	-2	5
Cc1ccc(NC(=O)c2cc(NC(=O)c3ccco3)ccc2N2CCCCC2)cc1	-1	18*	20	-11	6	7
CCOc1ccc(C2=Nn3c(nnc3-c3ccccc3OC)SC2)cc1	·	-2	-21	-1	·	·
COc1ccc(F)cc1-c1cc(NC(C)=O)c2ncc(-c3cc(OC)c(OC)c(OC)c3)n2c1	·	11*	-54	·	9.7*	8
COc1cccc(-c2cnc3c(NC(C)=O)cc(-c4ccncc4)cn23)c1	·	5	7	·	·	·
O=C(COC(=O)c1n[nH]c2ccccc12)NC(=O)NC12CC3CC(CC(C3)C1)C2	8	18*	2	-5	3	7
COc1ccc(NC(=O)COC(=O)CCC2CCCCC2)cc1	0	9.9*	7	·	0	8
COc1cccc(/C=C2\SC(=S)N(CCC(=O)Nc3ccc(O)cc3)C2=O)c1	1	3	8	-3	·	·
C=CC[C@H](CC(=O)N[C@H](CO)Cc1ccccc1)C(=O)N[C@H](COC(=O)[C@@H](CC=C)Cc1ccc(F)cc1)Cc1c[nH]c2ccccc12	·	-1	-4	·	·	·
Cc1ccccc1-c1nc(-c2ccc(NC(=O)c3ccc(Br)o3)cc2)no1	3	30*	5	10	21*	4
COC(=O)c1ccc(CSc2nnc(NC(=O)c3cc4c(s3)CCCC4)s2)cc1	0	18*	7	18	0	2
CCOc1ccc(-c2cc(C(=O)NCc3ccc(C(F)(F)F)cc3)[nH]n2)c(C)c1	·	13*	1	·	1	8
C=CC[C@@H](CC(=O)N[C@@H](CO)Cc1ccccc1)C(=O)N[C@@H](COC(=O)[C@@H](CC=C)Cc1ccc(F)cc1)Cc1c[nH]c2ccccc12	4	20*	14	·	4	13
